Calls of active or inactive are those of the source. No cut-off for these calls is given here. Bounds are passed on as bounds.

16 compounds from ChEMBL document CHEMBL1152726, “Discovery of small molecule human C5a receptor antagonists” (Bioorg Med Chem Lett, 2009) can be followed below.

The target in series [1] is T1, C5a anaphylatoxin chemotactic receptor 1 (Homo sapiens, UniProt P21730).
T1 sequence (P21730 whole entry): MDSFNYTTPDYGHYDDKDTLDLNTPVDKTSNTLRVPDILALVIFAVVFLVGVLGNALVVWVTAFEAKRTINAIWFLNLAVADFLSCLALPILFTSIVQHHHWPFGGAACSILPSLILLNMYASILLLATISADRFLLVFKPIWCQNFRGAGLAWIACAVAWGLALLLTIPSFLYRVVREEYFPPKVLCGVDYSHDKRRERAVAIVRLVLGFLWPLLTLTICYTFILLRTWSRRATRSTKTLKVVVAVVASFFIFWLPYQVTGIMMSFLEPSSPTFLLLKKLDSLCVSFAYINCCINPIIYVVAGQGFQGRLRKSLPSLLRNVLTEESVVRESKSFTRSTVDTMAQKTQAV
Description: Antagonist activity at human recombinant C5a receptor in HEK cells assessed as inhibition of C5a-induced calcium mobilization. The class given is functional, cell-based, HEK293. (Calcium flux is commonly read through the fluorescence of an indicator in the cells.)

The nature of series [2]: Metabolic stability in human liver microsomes assessed as intrinsic clearance. (Liver microsomes are vesicles of endoplasmic reticulum, rich in cytochrome P450 enzymes.)
Series [3] is described as follows: Metabolic stability in Sprague-Dawley rat hepatocytes assessed as intrinsic clearance measured per 10^6 cells.
The nature of series [4]: Lipophilicity, log D at pH 7.4. Conditions: buffer.
The target of series [5] is T2, C5a anaphylatoxin chemotactic receptor 1 (Mus musculus) (UniProt P30993).
T2 sequence (whole entry): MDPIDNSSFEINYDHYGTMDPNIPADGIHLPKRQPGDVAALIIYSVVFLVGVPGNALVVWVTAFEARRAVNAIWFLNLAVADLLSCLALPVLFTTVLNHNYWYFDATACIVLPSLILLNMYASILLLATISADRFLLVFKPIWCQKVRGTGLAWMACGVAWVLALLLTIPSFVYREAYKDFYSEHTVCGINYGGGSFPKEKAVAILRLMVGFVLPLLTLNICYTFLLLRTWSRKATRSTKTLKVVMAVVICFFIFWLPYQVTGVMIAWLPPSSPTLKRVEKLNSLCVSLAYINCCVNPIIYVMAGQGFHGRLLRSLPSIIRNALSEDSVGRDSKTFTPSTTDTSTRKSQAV
Description: Antagonist activity at mouse recombinant C5a receptor expressed in HEK cells assessed as inhibition of C5a-induced calcium mobilization at 30 uM. The format is functional, cell-based. Conditions: HEK293. The method, boiled down:
(§1)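 Non-human (dog, mouse or rat) recombinant C5aR cell lines tested for antagonism of C5a-stimulated intracellular calcium mobilization. Values are means of at least two experiments.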

Series [6] addresses T3, C5a anaphylatoxin chemotactic receptor 1 (Rattus norvegicus) (UniProt P97520).
T3 sequence (whole entry): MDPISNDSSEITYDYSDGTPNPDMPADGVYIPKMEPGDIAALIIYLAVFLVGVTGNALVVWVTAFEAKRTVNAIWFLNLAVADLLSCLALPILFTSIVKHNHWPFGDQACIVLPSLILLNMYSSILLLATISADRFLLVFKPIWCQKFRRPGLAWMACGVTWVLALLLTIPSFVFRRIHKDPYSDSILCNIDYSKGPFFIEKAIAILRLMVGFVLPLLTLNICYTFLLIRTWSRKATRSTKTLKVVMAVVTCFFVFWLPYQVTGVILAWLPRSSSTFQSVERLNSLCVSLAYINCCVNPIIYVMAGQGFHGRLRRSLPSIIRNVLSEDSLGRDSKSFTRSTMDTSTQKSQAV
Description: Antagonist activity at rat recombinant C5a receptor expressed in HEK cells assessed as inhibition of C5a-induced calcium mobilization at 30 uM. The format is functional, cell-based. Particulars: HEK293. The method, boiled down:
as §1

In series [7] the target is T4, C5a anaphylatoxin chemotactic receptor 1 (Canis lupus familiaris) (UniProt P30992).
T4 sequence (whole entry): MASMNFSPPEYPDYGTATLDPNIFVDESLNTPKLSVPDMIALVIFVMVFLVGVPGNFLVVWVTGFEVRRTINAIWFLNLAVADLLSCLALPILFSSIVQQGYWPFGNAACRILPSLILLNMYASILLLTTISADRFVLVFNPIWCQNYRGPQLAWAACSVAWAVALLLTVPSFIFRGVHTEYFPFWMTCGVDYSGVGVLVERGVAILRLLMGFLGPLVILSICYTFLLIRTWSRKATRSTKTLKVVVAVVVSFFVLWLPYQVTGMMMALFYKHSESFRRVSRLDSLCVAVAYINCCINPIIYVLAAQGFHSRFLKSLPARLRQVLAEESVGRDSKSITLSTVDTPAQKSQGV
Description: Antagonist activity at dog recombinant C5a receptor expressed in HEK cells assessed as inhibition of C5a-induced calcium mobilization at 30 uM. The class given is functional, cell-based. Conditions: HEK293. The method, boiled down: as §1

Series [8] has as its target T1, C5a anaphylatoxin chemotactic receptor 1. Description: Displacement of [Alexa647]C5a from human recombinant C5a receptor expressed in HEK cells by whole cell binding assay. The class given is cell-based, HEK293. The method, boiled down: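 Whole-cell FMAT competition binding measured inhibition of Alexa-647-labeled C5a binding to HEK-293 cells co-expressing human recombinant C5aR and Gα16. pIC50 derived; values are means of at least two experiments.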

Series [9] has the same target.
Series [10] shares this target. Description: Displacement of [125I]C5a from human recombinant C5a receptor expressed in HEK cells by membrane binding assay. In general terms: In a radioligand displacement assay an active substance lowers the binding of a labelled ligand.
Series [11] has the same target. Description: Displacement of from human recombinant C5a receptor expressed in HEK cells by membrane binding assay in presence.

Broadly, the IC50 is the concentration that gives 50% inhibition. For `COc1ccc(N(C(=O)c2ccccc2)C(C)C(=O)NC2CCCC2)c(OC)c1` (centres undefined), the IC50 in [1] is above 10000 nM.
One may read the microsomal CLint as the capacity of the preparation to metabolise the compound, expressed as a volume cleared per time. As usually defined, the hepatocyte CLint is a measure of how fast metabolising enzymes remove a compound, apart from limits set by blood flow. `COc1ccc(N(C(=O)c2occc2C)C(C(=O)NC[C@@H](C)O)c2ccccc2F)c(OC)c1` (some centres undefined): the IC50 in [1] is 20 nM. Besides, the microsomal CLint in [2] (liver microsomes) was determined as 126 µL/min/mg. In addition, in series [3], the intrinsic metabolic clearance (hepatocyte CLint) came out at 87 µL/min/1e6 cells.
For the compound `COc1ccc(N(C(C)=O)C(C(=O)NC2CCCC2)c2ccccc2F)c(OC)c1` (centres undefined), the IC50 in [1] was 794 nM.
Take `CN(C(=O)c1ccccc1)C(C(=O)NC1CCCC1)c1ccccc1F` (centres undefined): the IC50 in series [1] is above 10000 nM.
A word on the logD: it is lipophilicity at a set pH, counting ionised and neutral species. The low end stands for a more hydrophilic compound, the high end for a more lipophilic compound. `COc1ccc(N(C(=O)c2ccccc2)C(C(=O)NC[C@@H](C)O)c2ccccc2F)c(OC)c1` (some centres undefined): in [4], the logD stood at 2.55. Further, the IC50 in series [1] was 63.1 nM. Besides, the microsomal CLint in series [2] (liver microsomes) was found to be 104 µL/min/mg. Also, the hepatocyte CLint in series [3] was above 150 µL/min/1e6 cells.
As usually defined, the EC50 is the concentration giving half of the maximal effect. Consider `COc1ccc(N(C(=O)c2ccccc2)C(C(=O)NC2CCCC2)c2ccccc2F)c(OC)c1` (centres undefined), for which the log distribution coefficient (logD) in series [4] turned out to be 3.9. The IC50 in [1] was 25.1 nM; in [8] it was 39.8 nM; in [10] it was 794 nM; in series [11], 31.6 nM. For the same compound, the outcome in series [5], in series [6] and in [7] was inactive. Further, the EC50 in [9] is 123 nM.
In series [4], `COc1ccc(N(C(=O)c2ccoc2Cl)C(C(=O)NC[C@@H](C)O)c2ccccc2F)c(OC)c1` (some centres undefined) came in with a pH-dependent lipophilicity (logD) of 2.4. The IC50 in series [1] was 316 nM. Also, in [2] (liver microsomes), the microsomal CLint was 48 µL/min/mg. Moreover, the hepatocyte CLint in series [3] came out at 33 µL/min/1e6 cells.
Taken in the same sequence, the figures for `COc1ccc(N(C(=O)c2occc2Cl)C(C(=O)NC[C@@H](C)O)c2ccccc2F)c(OC)c1` (some centres undefined) were 2.2, 200 nM, 148 µL/min/mg and 59 µL/min/1e6 cells.
As to `COc1ccc(N(C(=O)c2ccccc2)C(C(=O)O)c2ccccc2F)c(OC)c1` (centres undefined), the IC50 in series [1] is above 10000 nM.
As for `COc1ccc(N(C(=O)c2ccccc2)C(C(=O)NC(C)CN(C)C)c2ccccc2F)c(OC)c1` (centres undefined), in series [1], the IC50 was 1000 nM. For the same compound, the microsomal CLint in [2] (liver microsomes) turned out to be 135 µL/min/mg. In addition, in series [3], the hepatocyte CLint turned out to be 33 µL/min/1e6 cells.
Taken in the same sequence, the figures for `COc1ccc(N(C(=O)c2ccoc2C)C(C(=O)NC[C@@H](C)O)c2ccccc2F)c(OC)c1` (some centres undefined) were 39.8 nM, 134 µL/min/mg and 75 µL/min/1e6 cells.
`COc1ccc(N(C(=O)c2occc2CN(C)C)C(C(=O)NC[C@@H](C)O)c2ccccc2F)c(OC)c1` (some centres undefined): in [1], the IC50 was 3160 nM. In series [2] (liver microsomes), the microsomal CLint stood at 12 µL/min/mg. Besides, the intrinsic metabolic clearance (hepatocyte CLint) in [3] was below 3 µL/min/1e6 cells.
`COc1ccc(N(C(=O)c2occc2CO)C(C(=O)NC[C@@H](C)O)c2ccccc2F)c(OC)c1` (some centres undefined): the logD in series [4] is 1.4. Further, the microsomal CLint in [2] (microsomes) amounted to 12 µL/min/mg. In series [3], the hepatocyte CLint turned out to be 8 µL/min/1e6 cells.
`COCc1ccoc1C(=O)N(c1ccc(OC)cc1OC)C(C(=O)NC[C@@H](C)O)c1ccccc1F` (some centres undefined) yielded a logD in series [4] of 2. Further, in series [1], the IC50 is 100 nM. In series [2] (liver microsomes), the microsomal CLint amounted to 76 µL/min/mg. For the same compound, in [3], the intrinsic metabolic clearance (hepatocyte CLint) is 35 µL/min/1e6 cells.
On to `COc1ccc(N(C(=O)c2ccco2)C(C(=O)NC2CCCC2)c2ccccc2F)c(OC)c1` (centres undefined), for which the IC50 was 126 nM in [1], 79.4 nM in series [8], 3160 nM in series [10] and 251 nM in series [11]. Also, the microsomal CLint in series [2] (liver microsomes) was above 150 µL/min/mg. The hepatocyte CLint in series [3] is above 150 µL/min/1e6 cells. Moreover, the outcome in [5], in series [6] and in series [7] was inactive.
For the compound `COc1ccc(N(C(=O)c2ccccc2)C(C(=O)NC[C@H](C)O)c2ccccc2F)c(OC)c1` (some centres undefined), the IC50 in series [1] was above 100 nM.
